Experimental data published in ChEMBL document CHEMBL1121804, “Cognition-activating properties of 3-(Aryloxy)pyridines” (J Med Chem, 1981).

How the values were obtained:
Mus musculus [1] = experiment: Retention for passive avoidance learning in mice at dose 5 mg/kg; assay type: functional, organism-based; set-up: dose 5 mg/kg
How it was run: (§1)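 Naive male CF-1 mice (19–21 g at shipment), 20 per dose, each used once. Dosed i.p. as an aqueous solution or methocel suspension 1 h before footshock training, with a saline group run in parallel. At the test, mice were placed on an outside shelf; entering the box within 60 s counted as no retention. Values are percent retention. A day was discarded unless controls scored 65–75%.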

Mus musculus [2] = experiment: Compound was tested for cognitive activity by measuring retention for passive avoidance learning in mice at dose 40 mg/kg; assay type: functional, organism-based; set-up: dose 40 mg/kg; how it was run: as §1
Mus musculus [3] = experiment: Compound was tested for lethality in mice at a dose 80 mg/kg intraperitoneally; L denotes lethal at this dose; assay type: functional, organism-based; set-up: dose 80 mg/kg
How it was run: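 Male CF-1 mice, 20 per group, were given the agent i.p. as an aqueous solution or methocel suspension 1 h before passive-avoidance training. The table entry L marks a dose that killed the animals.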

Mus musculus [4] = experiment: Retention for passive avoidance learning in mice at dose 20 mg/kg; assay type: functional, organism-based; set-up: dose 20 mg/kg; how it was run: as §1
Mus musculus [5] = experiment: Compound was tested for cognitive activity by measuring retention for passive avoidance learning in mice at dose 10 mg/kg; assay type: functional, organism-based; set-up: dose 10 mg/kg
How it was run: (§2)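 Male CF-1 mice (19–21 g at shipment), 20 per dose group, each used once. Given ip an aqueous solution or methocel suspension 1 h before footshock training, with a saline group run alongside. Retention test: mouse placed on an outer shelf of the box; entering within 60 s scored as not retained. Value is percent retention. Days with control retention outside 65–75% were discarded.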

Mus musculus [6] = experiment: Retention for passive avoidance learning in mice at dose 5.0 mg/kg; assay type: functional, organism-based; set-up: dose 5 mg/kg; how it was run: as §1
Mus musculus [7] = experiment: Retention for passive avoidance learning in mice at dose 80 mg/kg; assay type: functional, organism-based; set-up: dose 80 mg/kg; how it was run: as §1
Mus musculus [8] = experiment: Retention for passive avoidance learning in mice at dose 1.25 mg/kg; assay type: functional, organism-based; set-up: dose 1.25 mg/kg; how it was run: as §1
Mus musculus [9] = experiment: Retention for passive avoidance learning in mice at dose 2.5 mg/kg; assay type: functional, organism-based; set-up: dose 2.5 mg/kg; how it was run: as §1
Mus musculus [10] = experiment: (§3) Compound was tested for cognitive activity by measuring retention for passive avoidance learning in mice at dose 0.63 mg/kg; assay type: functional, organism-based; set-up: dose 0.63 mg/kg; how it was run: as §2
Mus musculus [11] = experiment: Compound was tested for cognitive activity by measuring retention for passive avoidance learning in mice at dose 0.32 mg/kg; assay type: functional, organism-based; set-up: dose 0.32 mg/kg; how it was run: as §2
Mus musculus [12] = experiment: Compound was tested for cognitive activity by measuring retention for passive avoidance learning in mice at dose 1.25 mg/kg; assay type: functional, organism-based; set-up: dose 1.25 mg/kg; how it was run: as §2
Mus musculus [13] = experiment: as §3; assay type: functional, organism-based; set-up: dose 0.63 mg/kg; how it was run: as §1; remark: listed apart in the source
Mus musculus [14] = organism: Mus musculus
Mus musculus [15] = experiment: Compound was tested for cognitive activity by measuring retention for passive avoidance learning in mice at dose 0.15 mg/kg; assay type: functional, organism-based; set-up: dose 0.15 mg/kg; how it was run: as §2
Mus musculus [16] = experiment: Compound was tested for cognitive activity by measuring retention for passive avoidance learning in mice at dose 2.5 mg/kg; assay type: functional, organism-based; set-up: dose 2.5 mg/kg; how it was run: as §2
Mus musculus [17] = experiment: Compound was tested for cognitive activity by measuring retention for passive avoidance learning in mice at dose 20 mg/kg i; assay type: functional, organism-based; set-up: dose 20 mg/kg; how it was run: as §2
Mus musculus [18] = organism: Mus musculus; remark: listed apart in the source
Mus musculus [19] = organism: Mus musculus; remark: listed apart in the source
Mus musculus [20] = experiment: Compound was tested for cognitive activity by measuring retention for passive avoidance learning in mice at dose 20 mg/kg; assay type: functional, organism-based; set-up: dose 20 mg/kg; how it was run: as §1

Row | Compound | Retention (Mus musculus [4]) | Retention (Mus musculus [6]) | Retention (Mus musculus [7]) | Retention (Mus musculus [8]) | Retention (Mus musculus [9]) | also measured
1 | C1CCc2nnnn2CC1 | 80% | – | – | – | – | Retention (Mus musculus [1]): 80%; Retention (Mus musculus [2]): 80%; Retention (Mus musculus [3]): Lethal at this dose; Retention (Mus musculus [5]): 65%
2 | Clc1cccc(Oc2cccnc2)c1 | 60% | 60% | 0% | – | – | –
3 | Cn1c(=O)c2c(ncn2C)n(C)c1=O | – | – | 0% | 87% | 37% | Retention (Mus musculus [1]): 37%; Retention (Mus musculus [2]): 3%; Retention (Mus musculus [10]): 70%; Retention (Mus musculus [5]): 3%
4 | Cc1ccncc1Oc1ccccc1 | 85% | 75% | 15% | – | – | –
5 | FC(F)(F)c1cccc(Oc2cccnc2)c1 | 55% | 30% | – | – | – | –
6 | C=C(C)[C@@H]1[C@H]2OC(=O)[C@@H]1[C@]1(O)C[C@H]3OC34C(=O)O[C@H]2[C@@]41C.CC(C)(O)[C@@H]1[C@H]2OC(=O)[C@@H]1[C@]1(O)C[C@H]3OC34C(=O)O[C@H]2[C@@]41C (stereo partly drawn) | – | – | – | – | 80% | Retention (Mus musculus [1]): 70%; Retention (Mus musculus [11]): 65%; Retention (Mus musculus [12]): 90%; Retention (Mus musculus [10]): 80%
7 | Brc1ccc(Oc2cccnc2)cc1 | 70% | 90% | 85% | 75% | 70% | Retention (Mus musculus [13]): 75%
8 | CNC(=O)Oc1ccc2c(c1)[C@]1(C)CCN(C)[C@@H]1N2C | – | – | – | – | – | Retention (Mus musculus [14]): Lethal; Retention (Mus musculus [11]): 35%; Retention (Mus musculus [15]): 45%
9 | C[C@H](N)Cc1ccccc1 | – | – | – | – | – | Retention (Mus musculus [11]): 80%; Retention (Mus musculus [15]): 45%; Retention (Mus musculus [12]): 60%; Retention (Mus musculus [16]): 65%; Retention (Mus musculus [10]): 100%
10 | O=c1[nH]c2ccccc2n1C1CCN(CCCC(c2ccc(F)cc2)c2ccc(F)cc2)CC1 | – | – | – | – | – | Retention (Mus musculus [11]): 40%; Retention (Mus musculus [15]): 43%; Retention (Mus musculus [10]): 27%
11 | COc1cccc(Oc2cccnc2)c1 | 55% | 55% | 20% | – | – | –
12 | NC1=NC(=O)C(c2ccccc2)O1 (stereo not drawn) | 83% | – | 77% | – | – | Retention (Mus musculus [1]): 30%; Retention (Mus musculus [2]): 83%; Retention (Mus musculus [5]): 70%
13 | Nc1ccccc1Oc1cccnc1 | 65% | 80% | 55% | – | 70% | –
14 | CCCC(C)C1(CC)C(=O)NC(=O)NC1=O (stereo not drawn) | – | – | – | 40% | 7% | Retention (Mus musculus [10]): 23%
15 | [O-][n+]1cccc(Oc2ccccc2)c1 | 20% | 40% | 0% | – | – | –
16 | CCC1(C)CC(=O)NC1=O (stereo not drawn) | – | – | 95% | – | – | Retention (Mus musculus [17]): 90%; Retention (Mus musculus [2]): 70%; Retention (Mus musculus [5]): 63%
17 | O=C1C[C@@H]2OCC=C3CN4CC[C@]56c7ccccc7N1[C@H]5[C@H]2[C@H]3C[C@H]46 | – | – | – | – | – | Retention (Mus musculus [11]): 70%; Retention (Mus musculus [10]): 75%
18 | COC(=O)c1cccc(Oc2cccnc2)c1 | 60% | 70% | 55% | – | – | –
19 | Clc1ccc(Oc2cccnc2)cc1 | 30% | 80% | 65% | 65% | 70% | Retention (Mus musculus [13]): 55%
20 | CC(N)Cc1ccccc1 (stereo not drawn) | – | – | – | 70% | 75% | –
21 | CN(C)CCCN1c2ccccc2Sc2ccc(Cl)cc21 | – | – | – | 70% | 70% | Retention (Mus musculus [1]): 20%
22 | COc1ccc(Oc2cccnc2)cc1 | 75% | 78% | 35% | – | – | –
23 | [O-][n+]1cccc(Oc2cccnc2)c1 | 85% | 85% | 85% | 45% | 65% | Retention (Mus musculus [13]): 60%
24 | c1cncc(Oc2cccnc2)c1 | 100% | 85% | 55% | – | – | –

Row | Compound | Retention (Mus musculus [4]) | Retention (Mus musculus [6]) | Retention (Mus musculus [7]) | Retention (Mus musculus [8]) | Retention (Mus musculus [9]) | also measured
25 | Fc1cccc(Oc2cccnc2)c1 | 55% | 90% | 55% | 75% | 75% | Retention (Mus musculus [13]): 65%
26 | Clc1ccccc1Oc1cccnc1 | 80% | 95% | 40% | 45% | 40% | Retention (Mus musculus [13]): 60%
27 | COC(=O)C(c1ccccc1)C1CCCCN1 (stereo not drawn) | 87% | – | – | 50% | 50% | Retention (Mus musculus [1]): 90%; Retention (Mus musculus [5]): 65%
28 | Cc1ncccc1Oc1ccccc1[N+](=O)[O-] | 70% | 85% | 35% | 70% | 70% | –
29 | CN1C(=O)CN=C(c2ccccc2)c2cc(Cl)ccc21 | – | – | – | 53% | 40% | Retention (Mus musculus [1]): 41%
30 | N[C@@H]1C[C@H]1c1ccccc1.N[C@H]1C[C@@H]1c1ccccc1 | 55% | – | – | – | – | Retention (Mus musculus [1]): 75%; Retention (Mus musculus [18]): Lethal at this dose; Retention (Mus musculus [5]): 80%
31 | Fc1ccc(Oc2cccnc2)cc1 | 80% | 95% | 50% | 60% | 85% | Retention (Mus musculus [13]): 35%
32 | Fc1ccccc1Oc1cccnc1 | 85% | 90% | 50% | 65% | 80% | Retention (Mus musculus [13]): 60%
33 | c1ccc(Oc2ccccn2)cc1 | 50% | 65% | 30% | – | – | –
34 | [Cl-].[Li+] | – | – | 38% | 84% | 70% | Retention (Mus musculus [1]): 0%; Retention (Mus musculus [2]): 23%; Retention (Mus musculus [10]): 60%; Retention (Mus musculus [5]): 31%
35 | CN1CCC[C@H]1c1cccnc1 | – | – | – | – | 27% | Retention (Mus musculus [11]): 70%; Retention (Mus musculus [12]): 53%; Retention (Mus musculus [19]): Lethal; Retention (Mus musculus [10]): 75%
36 | O=C1NC(=O)C(c2ccccc2)(c2ccccc2)N1 | – | – | 15% | 85% | 75% | Retention (Mus musculus [1]): 90%; Retention (Mus musculus [17]): 55%; Retention (Mus musculus [2]): 50%; Retention (Mus musculus [5]): 43%
37 | c1ccc(Sc2cccnc2)cc1 | 85% | 80% | 85% | – | – | –
38 | O=[N+]([O-])c1ccccc1Oc1cccnc1 | 90% | 60% | 50% | – | – | –
39 | CN(C)CCCN1c2ccccc2CCc2ccccc21 | 77% | – | – | – | – | Retention (Mus musculus [1]): 65%; Retention (Mus musculus [2]): 72%; Retention (Mus musculus [5]): 80%
40 | CCOc1ccccc1Oc1cccnc1 | 70% | 70% | 65% | – | – | –
41 | [O-][n+]1cccc(Oc2ccc[n+]([O-])c2)c1 | 90% | 90% | 60% | 75% | 60% | Retention (Mus musculus [13]): 65%
42 | c1ccc(Oc2ccncc2)cc1 | 65% | 70% | 0% | – | – | –
43 | Cc1cncc(Oc2ccccc2)c1 | 80% | 70% | 45% | – | – | –
44 | Cc1ncccc1Oc1ccccc1N | 45% | 65% | 40% | – | – | –
45 | COc1cc2c(cc1OC)C1CC(=O)C(CC(C)C)CN1CC2 (stereo not drawn) | – | – | – | 59% | 63% | Retention (Mus musculus [1]): 33%
46 | c1ccc(Oc2cccnc2)cc1 | 70% | 100% | 35% | 90% | 90% | Retention (Mus musculus [13]): 65%
47 | CN1[C@@H]2C[C@@H](OC(=O)[C@H](CO)c3ccccc3)C[C@H]1[C@@H]1O[C@@H]12 | – | – | – | – | – | Retention (Mus musculus [11]): 65%; Retention (Mus musculus [15]): 65%; Retention (Mus musculus [12]): 35%; Retention (Mus musculus [10]): 30%
48 | Brc1ccccc1Oc1cccnc1 | – | 65% | – | – | – | Retention (Mus musculus [20]): 50%
